# RAM network inh: yeast RAM network inhibition; S. cerevisiae dse1pr::URA3 reporter, 5-FOA growth OD615, 2 d; analog-sensitive cbk1-as2 kinase mutant strain; inhibition, % at 50 µM; 190,000 compounds, 1.8% hits;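 active means inhibition above a set limit, 3 SD over mean compound inhibition, cut at about 8.4% in these data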;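 further: 0% = DMSO-only wells with no growth and 100% = 10 µM 1-NA-PP1 full growth; inhibition rescues growth on 5-FOA so higher OD means more RAM inhibition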
# Measles CPE: protection of cells from measles virus | protection (pct of control), % at 4 µM | Measles virus-infected cells, CPE protection, absorbance | 140,000 compounds, 1.5% hits | AID 841; in the data active means protection mostly above about 24%, no sharp cut-off; inactive means mostly below about 26%
# Yeast life ext: extends the lifespan of yeast | S. cerevisiae growth with nicotinamide, OD615; deaD strain in restrictive glucose medium | inhibition of the nicotinamide effect, % at 10 µM | 130,000 compounds, 0.68% hits | AID 775;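 active means inhibition above a set limit, placed 3 SD over the median of all compounds, cut at about 26% in these data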;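 further: 0% = nicotinamide-treated wells and 100% = cells grown without nicotinamide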
#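 Material: Modified budding yeast, DeaD strain | Medium: Restrictive glucose medium | Probe or stimulus: 1.5 mM nicotinamide | Dosing: Single dose 10 µM compound, 0.25% DMSO | Times: 48 h at 30 °C | Technique: OD615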
# Yeast growth inh: reduces growth of yeast BB579 in restrictive medium; 140,000 compounds, 0.51% hits; S. cerevisiae BB579 growth, OD615, 48 h; inhibition, % at 10 µM; AID 804;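 active means inhibition above a set limit, 3 SD over the mean compound inhibition, cut at about 44% in these data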
#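 Material: Saccharomyces cerevisiae DeaD strain BB579, replicative lifespan model yeast; buffer or medium: CSMM-D restrictive synthetic medium containing dextrose (glucose); compound: 10 µM single dose, DMSO 0.25%; timing: 48 h compound exposure at 30 °C after 4 h preincubation; signal: turbidity as optical density at 615 nm; benchmarks: positive control amphotericin B 10 µg/mL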
# Active calls of the source: *; · = not tested or not shown. The list is not random: actives were taken first. Their share in the collection is about 3.6%.
SMILES,RAM network inh,Measles CPE,Yeast life ext,Yeast growth inh
COCC1CCCCN1Cc1cn[nH]c1-c1ccc2cc(OC)ccc2c1 (configuration not stated),3.1,·,·,·
C=CCOc1nc(-c2ccncc2)nc2ccccc12,0.1,30.0*,-18.5,-20.9
Cc1sc(NC(=O)c2ccccc2)c(C(=O)c2ccccc2)c1C,11.2*,6.7,-5.0,-34.1
COC(=O)CCCCCN1C(=O)NC(c2ccccc2)C(C(=O)OCc2ccccc2)=C1C (configuration not stated),4.6,10.2,6.9,-54.6
O=C(NCc1ccccc1)C1=C[C@H](c2csc3ccccc23)C[C@H](OCCCCO)O1,10.8*,·,·,·
COc1cc(/C=C/C(=O)NC(C)C)ccc1OCc1ccccc1,3.1,87.9*,-3.5,-17.9
CSc1ccc(/C=C(\C(=O)O)c2ccc(S(=O)(=O)N3CCCCC3)s2)cc1,10.4*,5.8,5.1,-30.5
O=C(NC1CCN(C(=O)N2c3ccccc3Sc3ccccc32)CC1)c1ccccc1F,4.9,40.7*,-6.0,-20.6
CC(C)N(Cc1nc(-c2ccccc2)no1)C(=O)CN(C)S(=O)(=O)c1ccccc1,8.7*,16.3,-8.4,-37.4
O=C(CNC(=O)c1cc2ccccc2o1)NCc1cccs1,1.9,6.0,-8.0,-24.8
Cc1ccc(C(=O)CSc2nnc(COc3cccc(C)c3)o2)cc1,9.9*,12.6,-2.1,-29.5
Cc1ccc(OCc2nc(-c3cccs3)no2)c([N+](=O)[O-])c1,8.7*,·,·,·
N#Cc1c(-c2c(Cl)cccc2Cl)noc1/C=C/Nc1ccc(C(=O)O)cc1,8.6*,·,·,·
COc1cc(C)c(Br)cc1S(=O)(=O)N1CCCC1,0.3,30.2*,-2.9,11.1
Cn1c(=O)cc(Cl)[nH]c1=O,2.1,·,·,·
CC1CCN(c2oc(Cc3cccc4ccccc34)nc2C#N)CC1,10.1*,6.5,-20.1,-30.6
CSc1cc(C)n(-c2ccc(Cl)cc2)c(=S)c1C(C)=O,4.4,2.1,-6.9,-32.9
O=c1oc2ccccc2cc1-c1cn2cccnc2n1,-0.7,5.3,-19.4,53.3*
O=C(C(c1ccccc1)c1ccccc1)N1CCC(c2nc(-c3ccccc3Cl)no2)CC1,7.9,37.0*,·,-40.6
CCn1c(SCC(=O)Nc2oc(-c3ccccc3)c(-c3ccccc3)c2C#N)nnc1-c1ccncc1,4.0,5.8,-11.8,-31.9
CC(C)[C@H](NC(=O)NC1CCCC1)C(=O)O,1.6,7.1,1.4,-30.9
CCO/N=C/C1=C(O)C(C(=O)OC)C(C)(C)CC1=O (configuration not stated),1.4,·,·,·
CCOC(=O)C1CCN(C(=O)CCc2c(C)nc3cc(-c4ccccc4)nn3c2C)CC1,0.5,8.3,-13.3,-6.3
O=C(CSc1ncnc2c1oc1ccccc12)OCc1ccccc1,8.8*,7.8,-8.3,-71.1
COc1ccc(/C=C/C(=O)OCC(=O)Nc2c(C)cccc2C)cc1,3.1,·,·,·
SMILES,RAM network inh,Measles CPE,Yeast life ext,Yeast growth inh
COc1ccccc1CNC(=O)COC(=O)Cn1cnc2ccccc21,2.5,·,·,·
O=C(C1=C[C@@H](c2ccc(Br)cc2)C[C@@H](OCc2ccc(CO)cc2)O1)N1CCOCC1,9.2*,·,·,·
CCOC(=O)Cc1nc2ccccc2n(CC#N)c1=O,1.7,·,·,·
CC1CCCN(C(=S)Nc2ccc(Nc3ccccc3)cc2)C1 (configuration not stated),9.3*,·,·,·
COc1cc(/C=C(\C#N)c2ccccn2)ccc1OCc1ccccc1Cl,9.7*,14.1,-4.2,-39.3
COc1cccc(/C=C/C(=O)c2cccc([N+](=O)[O-])c2)c1,0.9,·,·,·
CCOC(=O)c1sc(NC(=O)CSc2nccc(C)n2)nc1C,8.5*,·,·,·
O=C(CCC(=O)OC(C(=O)c1ccccc1)c1ccccc1)Nc1ccccc1 (configuration not stated),8.2,2.6,-29.2,-35.4
O=C(OCC(=O)N1CCCC1)c1cncc(Br)c1,-0.2,43.1*,-2.6,7.3
O=C(Nc1ccc(Br)c2cccnc12)c1ccc(Cn2cc(Cl)cn2)o1,10.6*,2.1,5.8,-42.7
Cn1nnnc1SCCNCc1ccccc1F,0.2,0.3,-0.5,29.2
O=C(Nc1ccc(C(=O)N2CCOCC2)cc1)Nc1ccc(Cl)cc1Cl,1.1,·,·,·
CCCCCc1c(O)c2ccccc2[nH]c1=O,0.8,35.6*,-6.4,-23.9
O=C(C1CCC1)N1CCC(c2nc3c(nnn3Cc3c(F)cccc3Cl)c(=O)[nH]2)CC1,2.7,40.9*,-8.6,-38.9
CC(C)c1cc(N=NC(N)=O)cc(C(C)C)c1O,4.8,·,·,·
O=C(N/N=C/c1cccc(F)c1)c1c(O)c2ccccc2[nH]c1=O,1.2,7.5,51.6*,-33.9
COCCN=c1scc(-c2cccs2)n1/N=C/c1ccc(O)c(O)c1O,9.6*,3.7,-0.8,-35.5
O=C(Nc1nccs1)c1c(O)c2cccc3c2n(c1=O)CCC3,0.9,8.2,29.8*,-23.4
CCOC1(c2ccccc2)OC(=O)c2ccccc21 (configuration not stated),1.1,3.3,-0.8,-24.5
CCc1cccc(C)c1NC(=S)NCCc1c(C)[nH]c2ccc(C)cc12,7.0,10.4,2.2,45.1*
CN1CCN(S(=O)(=O)c2ccc3[nH]c(=O)oc3c2)CC1,0.8,39.6*,4.3,-24.0
Cc1cc(CSc2ccccc2)ccc1NC(=O)c1ccc(Br)cc1,3.8,24.6,6.1,-9.0
CCc1ccc(OCCn2cccn2)cc1,-0.4,·,·,·
Cc1ccc(/C(O)=C/C(=O)C(=O)NNC(=O)C(O)(c2ccccc2)c2ccccc2)cc1,0.6,4.6,·,-35.9
Cc1ccc(OCC(=O)N(Cc2ccccc2)C2CCS(=O)(=O)C2)c([N+](=O)[O-])n1 (configuration not stated),-0.9,37.2*,-5.0,1.3
SMILES,RAM network inh,Measles CPE,Yeast life ext,Yeast growth inh
Nc1nnnn1/N=C/c1cccc(O)c1,0.4,23.9,-9.8,-19.9
O=C(CSc1nnc(SCc2ccccc2)s1)N/N=C/C=C/c1ccccc1[N+](=O)[O-],-0.5,11.0,-6.1,-11.6
Cc1cc(NC(=O)COc2ccc(Cl)cc2Cl)n(-c2ccccc2)n1,8.6*,6.8,-21.7,-26.4
CCCCc1nc(N2CCOCC2)c(C#N)c2c1CCCC2,0.0,55.6*,-26.0,15.3
CN(C[C@H](Cc1ccccc1)N(CCN(CCc1ccccc1)N=O)N=O)N=O,3.1,·,·,·
Cc1noc(C)c1COC(=O)c1cccc(N(C)C)c1,0.4,·,·,·
CC1(C)CC2c3cccc(C(=O)O)c3C(=O)N2c2c1ccc1ccccc21 (configuration not stated),3.0,7.1,47.9*,-21.2
CCCCCC/C(=N/O)c1ccccn1,-1.6,12.0,-19.2,99.8*
CC(=O)/C(C#N)=C1\NC(=O)C(Cc2ccccc2)S1 (configuration not stated),0.4,91.5*,14.3,-0.6
Fc1ccccc1Cc1noc(CN(Cc2ccccn2)CC2CCCO2)n1 (configuration not stated),-0.6,·,·,·

# Source: PubChem BioAssay
